Results on 26 compounds are retold here after ChEMBL document CHEMBL1159038, “Synthetic studies on selective adenosine A2A receptor antagonists: synthesis and structure-activity relationships of novel benzofuran derivatives” (Bioorg Med Chem Lett, 2010).

Series [1] deals with Adenosine receptor A2a (Homo sapiens) (UniProt P29274). The experiment in a line: Inhibition of [3H]CGS21680 binding to human adenosine A2A receptor at 0.1 umol/L by scintillation counting. The method, boiled down:
(§1)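 Membranes from cells transfected with human A2A receptor, diluted 20-fold in 50 mmol/L Tris pH 7.4 with 120 mmol/L NaCl, 5 mmol/L KCl, 10 mmol/L MgCl2, 2 mmol/L CaCl2 and 2 U/mL adenosine deaminase. Incubated with [3H]CGS21680 (final 75 nmol/L) and test drug, 25 °C for 90 min. Filtered through 0.5% polyethyleneimine-treated filters, then scintillation counted. Nonspecific binding with 50 µmol/L NECA. Triplicate average.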

Series [2] shares this target. The experiment in a line: Inhibition of [3H]CGS21680 binding to human adenosine A2A receptor at 0.01 umol/L by scintillation counting. An outline of the steps:
as §1

The target is the same in series [3]. The experiment in a line: Inhibition of [3H]CGS21680 binding to human adenosine A2A receptor at 1 umol/L by scintillation counting. The method, boiled down:
as §1

Series [4] has as its system Mus musculus. The experiment in a line: Antiparkinsonian effect in mouse assessed as inhibition of CGS-21680-induced catalepsy at 10 mg/kg, po. It counts as functional. An outline of the steps: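 Compounds were given orally at 10 mg/kg to mice. Catalepsy was induced with CGS, and inhibition of catalepsy is expressed as %.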
Series [5] concerns the target T1, Adenosine receptor A2b (Homo sapiens) (UniProt P29275).
T1 sequence (whole entry): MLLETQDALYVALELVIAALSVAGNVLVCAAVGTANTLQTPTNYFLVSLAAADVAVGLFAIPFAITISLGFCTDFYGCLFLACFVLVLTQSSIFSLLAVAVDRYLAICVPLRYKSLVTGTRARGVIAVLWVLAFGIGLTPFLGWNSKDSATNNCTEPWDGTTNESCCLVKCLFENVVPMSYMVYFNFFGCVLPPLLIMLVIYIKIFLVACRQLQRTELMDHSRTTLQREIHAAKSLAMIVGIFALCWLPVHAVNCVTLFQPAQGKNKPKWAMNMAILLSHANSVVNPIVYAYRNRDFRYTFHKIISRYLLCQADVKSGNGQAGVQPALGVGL
The experiment in a line: Antagonist activity at human adenosine A2B receptor at 10 umol/L. It counts as functional.

For series [6], the target named is T2, Adenosine receptor A1 (Homo sapiens) (UniProt P30542).
T2 sequence (whole entry): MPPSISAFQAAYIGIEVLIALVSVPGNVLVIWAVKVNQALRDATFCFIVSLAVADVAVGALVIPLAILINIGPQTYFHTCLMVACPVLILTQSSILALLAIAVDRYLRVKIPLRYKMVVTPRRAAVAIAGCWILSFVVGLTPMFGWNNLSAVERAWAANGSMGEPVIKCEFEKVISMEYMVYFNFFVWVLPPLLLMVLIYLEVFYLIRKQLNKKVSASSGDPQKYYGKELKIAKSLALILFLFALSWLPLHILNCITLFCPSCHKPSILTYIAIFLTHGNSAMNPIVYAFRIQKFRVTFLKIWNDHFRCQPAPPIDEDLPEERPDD
The experiment in a line: Antagonist activity at human adenosine A1 receptor at 1 umol/L. It counts as functional.

In series [7] the target is T1, Adenosine receptor A2b (Homo sapiens). The experiment in a line: Antagonist activity at human adenosine A2B receptor at 1 umol/L. It counts as functional.
The target of series [8] is T2, Adenosine receptor A1 (Homo sapiens). The experiment in a line: Antagonist activity at human adenosine A1 receptor at 10 umol/L. It counts as functional.
Series [9] is described as follows: Intrinsic clearance in rat liver microsomes. It counts as ADME, Microsome. An outline of the steps:
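Rat liver microsomal incubations gave the apparent intrinsic clearance (CL_int). This was corrected for the free fraction of compound in the incubation to give CL_int/f_m.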

In general, inhibition refers to the change of the read-out against control, counted positive when it falls. A word on the inhibition in vivo: it is the drop in the measured response relative to a control, in per cent. The CLint scaled is the capacity of the preparation to metabolise the compound, expressed as a volume cleared per time. High values mean faster metabolism, low ones greater metabolic stability.

Molecules are shown by their SMILES.

Chain of Adenosine receptor A2a (Homo sapiens) (P29274 whole entry): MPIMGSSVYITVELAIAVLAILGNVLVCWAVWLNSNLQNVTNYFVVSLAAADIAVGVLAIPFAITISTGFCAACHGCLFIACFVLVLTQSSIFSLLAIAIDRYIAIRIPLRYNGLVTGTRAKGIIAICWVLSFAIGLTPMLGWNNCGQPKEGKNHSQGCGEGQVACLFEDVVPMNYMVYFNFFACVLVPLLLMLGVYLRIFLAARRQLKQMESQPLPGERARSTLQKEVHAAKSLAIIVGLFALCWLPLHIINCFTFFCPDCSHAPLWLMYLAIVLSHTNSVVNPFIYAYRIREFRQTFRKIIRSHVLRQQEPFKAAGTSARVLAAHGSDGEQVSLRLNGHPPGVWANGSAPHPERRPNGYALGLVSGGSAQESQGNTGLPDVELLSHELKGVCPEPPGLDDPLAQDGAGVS

On to `COc1ccc(-c2csc(-c3ccc(C)nc3)n2)c2cc(C(=O)Nc3ccc(Cn4ccnc4)cc3)oc12`, for which the inhibition in series [1] was 23%; in series [2], 12%; in series [3] it was 20%.

As to `CCOC(=O)c1ccc(-c2ccc(OC)c3oc(C(=O)Nc4ccccc4)cc23)cc1`, the inhibition was -2% in [1] and -8% in series [3].

With `COc1ccc(-c2ccc(Cl)cc2)c2cc(C(=O)Nc3ccc(Cn4ccnc4)cc3)oc12`, the values for the inhibition in [1] and in series [2] were 33% and 8%, respectively.

Turning to `COC(=O)c1ccc(OC)c2oc(C(=O)Nc3ccc(Cn4ccnc4)cc3)cc12`, the inhibition in series [1] was 80%; in series [2], 40%; in series [3], 98%. Also, in series [4], the inhibition in vivo at 10 mg/kg was found to be 0%.

Take `COc1ccc(-c2ccccc2)c2cc(C(=O)Nc3c(Cl)cncc3Cl)oc12`: the inhibition in series [1] turned out to be 101%; in series [2], 83%. Also, the inhibition in vivo at 10 mg/kg in series [4] is 74%.

Turning to `COc1ccc(-c2ccccc2)c2cc(C(=O)Nc3ccc(Cn4ccnc4)cc3)sc12`, the inhibition was determined as 20% in series [1] and 25% in series [2].

Turning to `COc1ccc(-c2ccccc2)c2cc(NC(=O)Oc3ccc(F)cc3)oc12`, the inhibition came to 32% in [1] and 11% in series [2].

On to `COc1ccc(-c2csc(-c3ccc(C)nc3)n2)c2cc(C(=O)Nc3ccc(F)cc3)oc12`, for which the inhibition in series [1] was determined as 6%; in series [2] it was 17%; in [3], 4%.

As to `COC(=O)c1ccc(OC)c2oc(C(=O)Nc3ccc(OC)cc3)cc12`, the figures for the inhibition in [1] and in series [3] were 53% and 91%, respectively.

Regarding `COc1ccc(-c2ccccc2)c2cc(NC(C)=O)oc12`, the inhibition in series [1] came to 91%; in series [2], 62%. Also, the inhibition in vivo at 10 mg/kg in series [4] stood at 28%.

For `COc1ccc(-c2ccc(Cl)cc2)c2cc(C(=O)Nc3ccncc3)oc12`, the values for the inhibition in series [1] and in series [2] were 28% and 18%, respectively.

Consider `COc1ccc(-c2csc(C)n2)c2cc(C(=O)Nc3ccc(F)cc3)oc12`, for which the figures for the inhibition in series [1], in series [2] and in series [3] were 15%, 1% and 60%, respectively.

Regarding `COc1ccc(-c2ccccc2)c2cc(NC(=O)Nc3ccc(F)cc3)oc12`, the inhibition in series [1] stood at 37%; in series [2], 22%.

On to `COC(=O)c1ccc(OC)c2oc(C(=O)Nc3ccc(Cl)cc3)cc12`, for which the results for the inhibition in series [1], in series [2] and in [3] were 43%, 1% and 77%, respectively.

With `COc1ccc(-c2ccccc2)c2cc(C(=O)Nc3ccncc3)sc12`, the results for the inhibition in [1] and in series [2] were 31% and 11%, respectively.

Regarding `COc1ccc(-c2ccc(OC)c3oc(C(=O)Nc4ccc(Cn5ccnc5)cc4)cc23)cc1`, the inhibition is 4% in series [5]; 63% in [1]; 24% in [2]; -4% in series [6]; 90% in [3]. Further, in [4], the inhibition in vivo at 10 mg/kg was found to be 54%.

As to `COC(=O)c1ccc(OC)c2oc(C(=O)Nc3cccc(F)c3)cc12`, the inhibition in [1] turned out to be 58%; in series [2], 14%; in [3], 86%. Further, the inhibition in vivo at 10 mg/kg in [4] was found to be 48%.

With `COc1ccc(NC(=O)c2cc3c(-c4csc(-c5ccccc5)n4)ccc(OC)c3o2)cc1`, the values for the inhibition in series [1] and in [2] were 11% and 6%, respectively.

`CNC(=O)c1cc2c(-c3ccccc3)ccc(OC)c2o1`: the figures for the inhibition in series [1] and in [2] were 88% and 57%, respectively. In addition, the inhibition in vivo at 10 mg/kg in series [4] worked out at 18%.

Take `COc1ccc(-c2ccccc2)c2cc(C(=O)Nc3ccncc3)oc12`: the inhibition was found to be 21% in [7]; 58% in series [5]; 77% in [8]; 20% in [6]; 100% in series [3]. Moreover, in [9], the CLint scaled is 580 mL/min/kg. In addition, the inhibition in vivo at 10 mg/kg in series [4] is 40%.

As to `COc1ccc(-c2ccccc2)c2cc(NC(=O)Oc3ccccc3)oc12`, the values for the inhibition in series [1] and in series [2] were 65% and 23%, respectively. Further, in series [4], the inhibition in vivo at 10 mg/kg was 34%.

Turning to `COC(=O)Nc1cc2c(-c3ccccc3)ccc(OC)c2o1`, the inhibition in series [1] was determined as 85%; in series [2], 28%. Moreover, the inhibition in vivo at 10 mg/kg in series [4] worked out at 86%.

As for `COc1ccc(-c2ccccc2)c2cc(C(=O)NN3CCOCC3)oc12`, the inhibition in [7] came to 81%; in [5], 98%; in [1] it was 81%; in series [8] it was 82%; in [2], 39%; in series [6], 37%. For the same compound, in series [3], the inhibition turned out to be 103%. The compound further had a CLint scaled in series [9] of 20.3 mL/min/kg. Also, in series [4], the inhibition in vivo at 10 mg/kg stood at 78%.

For `COC(=O)c1ccc(OC)c2oc(C(=O)Nc3ccccc3)cc12`, the figures for the inhibition in series [1], in series [2] and in series [3] were 49%, 6% and 86%, respectively. The compound also gave an intrinsic metabolic clearance (CLint scaled) in [9] of 758 mL/min/kg.

In the case of `COc1ccc(-c2ccccc2)c2cc(C(=O)Nc3ccc(Cn4ccnc4)cc3)oc12`, the inhibition in series [7] turned out to be 1%; in series [5] it was 1%; in [1] it was 64%; in series [8], 10%; in [2], 24%; in series [6], 9%. Besides, in [3], the inhibition was 95%. This compound also gave a CLint scaled in series [9] of 2600 mL/min/kg. Also, the inhibition in vivo at 10 mg/kg in series [4] stood at 12%.

Take `COc1ccc(-c2ccccc2)c2cc(C(=O)Nc3ccc(F)cc3)oc12`: the inhibition in series [1] came to 49%; in [2], 13%; in series [3], 67%.
